Self-cleavage data for 167 variants are collected here from the RNAGym collection of RNA variant scans (doi:10.1002/anie.201605470).

The chains are these.
B1: Osa-1-4 twister ribozyme (parent)
chain: CCGCCUAACACUGCCAAUGCCGGUCCCAAGCCCGGAUAAAAGUGGAGGGGGCGG

The variants in the data set derive from B1. As to the kind of experiment: self-cleavage, relative activity (ratio to wild type); higher = more cleavage; co-transcriptional. The essentials: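 Relative activity is the fraction cleaved divided by that of the wild-type ribozyme. The library came from a DNA template for a 54-nucleotide Oryza sativa twister ribozyme, doped at the 48 positions downstream of the cleavage site with 97 % wild-type base and 1 % of each other base. After 2 h of in vitro transcription at 37 °C with co-transcriptional self-cleavage, the RNA was reverse-transcribed with a template-switching oligonucleotide, amplified by PCR and deep-sequenced, and reads with or without upstream sequence gave the cleavage status.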
On to G19U G30C, for which the self-cleavage worked out at 0.05.

With G19U G30A, the self-cleavage was found to be 0.05.

As to G19U G30U, the self-cleavage was 0.04.

Take G19U G23C: the self-cleavage worked out at 0.04.

Regarding G19U G23U, the self-cleavage was 0.04.

For the variant G19U G23A, the self-cleavage turned out to be 0.07.

Consider C20G G44U, for which the self-cleavage came out at 0.07.

Regarding C20G G44C, the self-cleavage was found to be 0.06.

Take C20G G44A: the self-cleavage came out at 0.08.

As to C20A C52A, the self-cleavage was determined as 0.8.

Consider C20A C52G, for which the self-cleavage is 0.79.

On to C20A C52U, for which the self-cleavage came to 0.82.

On to C20G G45U, for which the self-cleavage turned out to be 0.02.

As to C20G G45C, the self-cleavage came to 0.03.

In the case of C20G G45A, the self-cleavage was found to be 0.04.

For the variant G19C G50A, the self-cleavage worked out at 0.24.

Regarding G19C G50C, the self-cleavage turned out to be 0.06.

As for G19C G50U, the self-cleavage is 0.07.

On to C20A C9U, for which the self-cleavage worked out at 0.53.

Regarding C20A C9A, the self-cleavage came out at 0.29.

For the variant C20A C9G, the self-cleavage was 0.68.

For C20G G54U, the self-cleavage came to 0.12.

As to C20G G54A, the self-cleavage came out at 0.06.

As for C20G G54C, the self-cleavage was 0.07.

With G19C G30C, the self-cleavage was determined as 0.03.

Regarding G19C G30U, the self-cleavage turned out to be 0.02.

Regarding G19C G30A, the self-cleavage came to 0.02.

On to G19U U37A, for which the self-cleavage worked out at 0.15.

For the variant G19U U37C, the self-cleavage worked out at 0.84.

As for G19U U37G, the self-cleavage was 0.53.

Regarding C20A G19A, the self-cleavage worked out at 0.86.

In the case of C20A G19C, the self-cleavage worked out at 0.31.

For C20A G19U, the self-cleavage stood at 0.78.

As to C20G U18A, the self-cleavage worked out at 0.13.

As for C20G U18C, the self-cleavage stood at 0.2.

Regarding C20G U18G, the self-cleavage amounted to 0.09.

C20G U37A: the self-cleavage worked out at 0.2.

In the case of C20G U37C, the self-cleavage came out at 0.19.

For the variant C20G U37G, the self-cleavage came to 0.19.

For C20A G13U, the self-cleavage was 0.02.

As for C20A G13A, the self-cleavage was determined as 0.13.

For the variant C20A G13C, the self-cleavage was found to be 0.01.

For C20G C31A, the self-cleavage worked out at 0.02.

Consider C20G C31U, for which the self-cleavage was found to be 0.07.

In the case of C20G C31G, the self-cleavage stood at 0.09.

Regarding C20G G30C, the self-cleavage was 0.03.

As for C20G G30U, the self-cleavage was 0.02.

For C20G G30A, the self-cleavage stood at 0.03.

C20G G47C: the self-cleavage is 0.04.

For C20G G47U, the self-cleavage stood at 0.03.

C20G G47A: the self-cleavage turned out to be 0.05.

As for G19U G47A, the self-cleavage was 0.04.

Regarding G19U G47C, the self-cleavage stood at 0.04.

Turning to G19U G47U, the self-cleavage was determined as 0.04.

Take G19U U24G: the self-cleavage is 0.07.

Consider G19U U24A, for which the self-cleavage was 0.05.

For G19U U24C, the self-cleavage was 0.07.

As to C20A G49C, the self-cleavage worked out at 0.06.

For the variant C20A G49U, the self-cleavage turned out to be 0.16.

Take C20A G49A: the self-cleavage amounted to 0.2.

As for C20G C33U, the self-cleavage came to 0.05.

C20G C33G: the self-cleavage was 0.05.

For C20G C33A, the self-cleavage was found to be 0.04.

C20G U24A: the self-cleavage worked out at 0.07.

Take C20G U24C: the self-cleavage turned out to be 0.11.

Take C20G U24G: the self-cleavage was determined as 0.05.

In the case of G19U G42C, the self-cleavage is 0.06.

Take G19U G42U: the self-cleavage is 0.04.

As to G19U G42A, the self-cleavage came out at 0.06.

Turning to C20A U24A, the self-cleavage turned out to be 0.37.

With C20A U24G, the self-cleavage was found to be 0.06.

Consider C20A U24C, for which the self-cleavage was determined as 0.17.

Take C20G U43A: the self-cleavage was found to be 0.07.

Regarding C20G U43G, the self-cleavage was 0.09.

Consider C20G U43C, for which the self-cleavage turned out to be 0.07.

As to C20G C9G, the self-cleavage stood at 0.1.

With C20G C9U, the self-cleavage worked out at 0.05.

In the case of C20G C9A, the self-cleavage is 0.05.

On to C20A U37A, for which the self-cleavage came out at 0.83.

Take C20A U37C: the self-cleavage was 0.88.

For the variant C20A U37G, the self-cleavage amounted to 0.89.

On to C20A U43C, for which the self-cleavage was 0.58.

Turning to C20A U43A, the self-cleavage was 0.77.

In the case of C20A U43G, the self-cleavage came to 0.71.

Take C20A G30U: the self-cleavage worked out at 0.03.

Regarding C20A G30A, the self-cleavage is 0.04.

Consider C20A G30C, for which the self-cleavage is 0.04.

Turning to C20G G53U, the self-cleavage was 0.04.

Consider C20G G53A, for which the self-cleavage turned out to be 0.06.

In the case of C20G G53C, the self-cleavage came to 0.03.

With G19U G51U, the self-cleavage was found to be 0.08.

With G19U G51A, the self-cleavage turned out to be 0.15.

As to G19U G51C, the self-cleavage turned out to be 0.07.

C20A G44U: the self-cleavage stood at 0.78.

C20A G44C: the self-cleavage was found to be 0.76.

As for C20A G44A, the self-cleavage is 0.75.

In the case of G19C G49A, the self-cleavage came out at 0.04.

Regarding G19C G49U, the self-cleavage worked out at 0.04.

Regarding G19C G49C, the self-cleavage was 0.03.

Consider C20A C21G, for which the self-cleavage came out at 0.12.

As for C20A C21U, the self-cleavage amounted to 0.86.

Take C20A C21A: the self-cleavage was 0.78.

Take C20A C32G: the self-cleavage is 0.05.

For the variant C20A C32A, the self-cleavage came to 0.07.

Turning to C20A C32U, the self-cleavage turned out to be 0.08.

With G19C G47A, the self-cleavage came to 0.03.

G19C G47U: the self-cleavage worked out at 0.04.

In the case of G19C G47C, the self-cleavage is 0.02.

As for C20A C25A, the self-cleavage worked out at 0.19.

As for C20A C25G, the self-cleavage amounted to 0.11.

For the variant C20A C25U, the self-cleavage came out at 0.78.

On to C20G G42U, for which the self-cleavage is 0.02.

Take C20G G42A: the self-cleavage is 0.07.

Take C20G G42C: the self-cleavage came to 0.04.

On to C20G G35U, for which the self-cleavage amounted to 0.27.

Regarding C20G G35C, the self-cleavage was found to be 0.28.

Take C20G G35A: the self-cleavage came to 0.27.

For C20U C9U, the self-cleavage came out at 0.68.

In the case of C20U C9A, the self-cleavage was 0.38.

Consider C20U C9G, for which the self-cleavage amounted to 0.73.

For the variant G19U U18C, the self-cleavage came out at 0.36.

In the case of G19U U18G, the self-cleavage came out at 0.33.

For G19U U18A, the self-cleavage was 0.11.

For the variant G19U G34U, the self-cleavage was 0.3.

For G19U G34A, the self-cleavage worked out at 0.52.

For the variant G19U G34C, the self-cleavage turned out to be 0.2.

For C20A C33G, the self-cleavage worked out at 0.05.

For C20A C33A, the self-cleavage came to 0.08.

On to C20A C33U, for which the self-cleavage worked out at 0.76.

Regarding G19C, the self-cleavage amounted to 0.27.

As to G19U, the self-cleavage stood at 0.57.

On to G19U G35U, for which the self-cleavage was 0.76.

In the case of G19U G35C, the self-cleavage turned out to be 0.6.

As to G19U G35A, the self-cleavage amounted to 0.21.

For the variant G19C U12G, the self-cleavage is 0.06.

Consider G19C U12A, for which the self-cleavage was 0.04.

For G19C U12C, the self-cleavage is 0.04.

On to C20U C21A, for which the self-cleavage was found to be 0.87.

Consider C20U C21U, for which the self-cleavage was 1.05.

As to C20U C21G, the self-cleavage worked out at 0.26.

With C20G G48A, the self-cleavage worked out at 0.03.

Take C20G G48C: the self-cleavage amounted to 0.04.

On to C20G G48U, for which the self-cleavage was found to be 0.03.

Regarding C20G C27U, the self-cleavage worked out at 0.05.

As to C20G C27G, the self-cleavage is 0.05.

On to C20G C27A, for which the self-cleavage was determined as 0.04.

Regarding G19C U43G, the self-cleavage is 0.07.

Regarding G19C U43A, the self-cleavage turned out to be 0.07.

On to G19C U43C, for which the self-cleavage amounted to 0.05.

Regarding G19C U24C, the self-cleavage turned out to be 0.04.

As for G19C U24A, the self-cleavage is 0.04.

On to G19C U24G, for which the self-cleavage stood at 0.04.

Consider C20A G53A, for which the self-cleavage was 0.67.

Consider C20A G53U, for which the self-cleavage was found to be 0.42.

As to C20A G53C, the self-cleavage stood at 0.1.

As to C20G C25G, the self-cleavage amounted to 0.06.

Take C20G C25A: the self-cleavage was 0.06.

Take C20G C25U: the self-cleavage came out at 0.21.

On to G19U G53U, for which the self-cleavage was determined as 0.09.

Regarding G19U G53C, the self-cleavage worked out at 0.06.

Regarding G19U G53A, the self-cleavage was 0.1.

For the variant C20A U12A, the self-cleavage amounted to 0.82.

Regarding C20A U12C, the self-cleavage is 0.57.

As for C20A U12G, the self-cleavage came to 0.71.

In the case of C20A G42C, the self-cleavage was 0.17.

As to C20A G42U, the self-cleavage is 0.07.

Turning to C20A G42A, the self-cleavage stood at 0.59.
